Data published in ChEMBL document CHEMBL1144306, “1-Hydroxyalkyl-3-phenylthioureas as novel HDL-elevating agents” (2005).

Columns and labels:
Assay type in all cases: functional
[1] = test system: Rattus norvegicus; test: Effect on level of apolipoprotein (Apo) AI (relative to untreated control) in cholesterol fed-male rats at 38 mg/kg/day
Procedure, shortened: (§1)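 Six male Sprague–Dawley rats per group, fed a cholic acid/cholesterol-supplemented diet, received compound in the diet ad libitum for eight days. Serum Apo A–I was measured by SDS-PAGE or by rat competition ELISA and reported as % change versus untreated controls (p < 0.05). Gemfibrozil was the internal positive control in each study.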

[2] = test system: Rattus norvegicus; test: Effect on level of high density lipoprotein cholesterol (relative to untreated control) in cholesterol fed-male rats at 38 mg/kg/day
Procedure, shortened: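 Cholic acid/cholesterol-fed male Sprague–Dawley rats (n = 6 per group) were dosed via diet ad libitum for eight days. Lipoproteins were separated by ultracentrifugation and HDL cholesterol was quantified by an enzymatic colorimetric method. Values are % change relative to untreated controls, with significance at p < 0.05. Gemfibrozil was the internal positive control.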

[3] = test system: Rattus norvegicus; test: Effect on change in body weight gain (relative to untreated control) in cholesterol fed-male rats at 38 mg/kg/day
Procedure, shortened: (§2)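 Male Sprague–Dawley rats, six per group, on a cholic acid- and cholesterol-supplemented diet. Compounds were mixed into the diet and given ad libitum for eight days. Change in body weight gain is expressed as a percentage of untreated controls. Significance was set at p < 0.05 versus untreated controls.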

[4] = test system: Rattus norvegicus; test: Effect on level of total cholesterol (relative to untreated control) in cholesterol fed-male rats at 38 mg/kg/day
Procedure, shortened: (§3)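 Male Sprague–Dawley rats (groups of six) fed a cholic acid- and cholesterol-supplemented diet; compound mixed into the diet, given ad libitum for eight days. Lipoproteins were separated by ultracentrifugation, and cholesterol was measured by an enzymatic colorimetric method. Results are % change versus untreated controls, with significance at p < 0.05.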

[5] = test system: Rattus norvegicus; test: Effect on level of triglyceride in (relative to untreated control) in cholesterol fed-male rats at 38 mg/kg/day
Procedure, shortened: (§4)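 Serum triglycerides were measured in groups of six male Sprague–Dawley rats on a cholic acid/cholesterol-supplemented diet. Compound was dosed in the diet, ad libitum, for eight days. Results are % change relative to untreated controls, with significance at p < 0.05.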

[6] = test system: Rattus norvegicus; test: Effect on level of high density lipoprotein cholesterol (relative to untreated control) in cholesterol fed-male rats at 78 mg/kg/day; procedure, shortened: as §3
[7] = test system: Rattus norvegicus; test: Effect on level of total cholesterol (relative to untreated control) in cholesterol fed-male rats at 78 mg/kg/day; procedure, shortened: as §3
[8] = test system: Rattus norvegicus; test: Effect on change in body weight gain (relative to untreated control) in cholesterol fed-male rats at 78 mg/kg/day; procedure, shortened: as §2
[9] = test system: Rattus norvegicus; test: Effect on level of triglyceride in (relative to untreated control) in cholesterol fed-male rats at 78 mg/kg/day
Procedure, shortened: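 Compound given in diet ad libitum for eight days to groups of six male Sprague–Dawley rats on a cholic acid and cholesterol-supplemented diet. Serum triglycerides expressed as % change relative to untreated controls, with significance at p < 0.05. Gemfibrozil served as internal positive control within each study.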

[10] = test system: Rattus norvegicus; test: Effect on level of apolipoprotein (Apo) AI (relative to untreated control) in cholesterol fed-male rats at 78 mg/kg/day; procedure, shortened: as §1
[11] = test system: Rattus norvegicus; test: Effect on level of high density lipoprotein cholesterol (relative to untreated control) in cholesterol fed-male rats at 76 mg/kg/day; procedure, shortened: as §3
[12] = test system: Rattus norvegicus; test: Effect on level of total cholesterol (relative to untreated control) in cholesterol fed-male rats at 76 mg/kg/day; procedure, shortened: as §3
[13] = test system: Rattus norvegicus; test: Effect on change in body weight gain (relative to untreated control) in cholesterol fed-male rats at 76 mg/kg/day; procedure, shortened: as §2
[14] = test system: Rattus norvegicus; test: Effect on level of triglyceride in (relative to untreated control) in cholesterol fed-male rats at 76 mg/kg/day; procedure, shortened: as §4
[15] = test system: Rattus norvegicus; test: Effect on level of apolipoprotein (Apo) AI (relative to untreated control) in cholesterol fed-male rats at 76 mg/kg/day; procedure, shortened: as §1
[16] = test system: Rattus norvegicus; test: Effect on level of high density lipoprotein cholesterol (relative to untreated control) in cholesterol fed-male rats at 62 mg/kg/day; procedure, shortened: as §3
[17] = test system: Rattus norvegicus; test: Effect on change in body weight gain (relative to untreated control) in cholesterol fed-male rats at 62 mg/kg/day; procedure, shortened: as §2
[18] = test system: Rattus norvegicus; test: Effect on level of total cholesterol (relative to untreated control) in cholesterol fed-male rats at 62 mg/kg/day; procedure, shortened: as §3
[19] = test system: Rattus norvegicus; test: Effect on level of triglyceride in (relative to untreated control) in cholesterol fed-male rats at 62 mg/kg/day; procedure, shortened: as §4
[20] = test system: Rattus norvegicus; test: Effect on level of apolipoprotein (Apo) AI (relative to untreated control) in cholesterol fed-male rats at 62 mg/kg/day; procedure, shortened: as §1

For Cc1ccc(Cl)cc1/N=C(\S)NCC(=O)O, the Activity [1] was 14%, the Activity [2] was 8% and the Activity [3] was 10%. The Activity [4] was 24% and the Activity [5] was 4%.

Cc1ccc(Cl)cc1/N=C(\S)N1CCC(O)C1 (stereo not given) gave an Activity [6] of 9%, an Activity [7] of -5% and an Activity [8] of 2%. It also gave an Activity [9] of -24% and an Activity [10] of 4%.

In the case of Cc1ccc(Cl)cc1N/C(S)=N/[C@@H](C)CO, the Activity [11] is reported as 32%, the Activity [12] is reported as 48% and the Activity [13] is reported as 10%. It also gave an Activity [14] of 1% and an Activity [15] of 20%.

In the case of Cc1ccc(Cl)cc1N/C(S)=N/C[C@@H](C)O, the Activity [16] is reported as 60%, the Activity [17] is reported as -69% and the Activity [18] is reported as -1%. For the same compound, the Activity [19] was -68% and the Activity [20] was 25%.
